According to ChEMBL document CHEMBL3414463, “Discovery of potent and selective 8-fluorotriazolopyridine c-Met inhibitors” (J Med Chem, 2015):
Blank lines part the entries; values can stand above or below the molecule they belong to.

Tests used:
[1] = Volume of distribution at steady state in Sprague-Dawley rat at 0.25 mg/kg, iv; format: ADME, organism-based; set-up: dose 0.25 mg/kg, route intravenous; conditions: in vivo, read-out: Vdss
Method in brief: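 Male Sprague-Dawley rats were given a single IV dose of 0.25 mg/kg. The vehicle was DMSO, or for some compounds 20% (w/v) hydroxypropyl β-cyclodextrin in water adjusted to pH 3.5 with MSA. NC marks cases where the terminal disposition rate constant could not be characterized for lack of slope.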

[2] = system: Mus musculus; experiment: Inhibition of human recombinant HGF-stimulated c-Met autophosphorylation in Balb/c mouse assessed as relative phospho c-Met level at 10 mg/kg, po administered as single dose and measured 24 hrs before mouse sacrifice by electrochemiluminescence immunoassay; format: functional; set-up: scale not given: the % may be the effect or the level left
Method in brief: (§1)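 Mice received a single 10 mg/kg oral dose. Human recombinant HGF (12 μg) was given IV at 1, 3, 6, 9, 12 or 24 h postdose, and liver was harvested 5 min later. Liver phospho-c-Met was measured by electrochemiluminescent immunoassay. Mean ± SD, n = 3; ANOVA with Bonferroni/Dunn test versus HGF control.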

[3] = molecular target: T1, Hepatocyte growth factor receptor (Homo sapiens, UniProt P08581); experiment: Inhibition of recombinant c-Met kinase domain (unknown origin) incubated for 30 mins using gastrin peptide substrate by HTRF assay
[4] = molecular target: T1, Hepatocyte growth factor receptor; experiment: Inhibition of HGF-stimulated c-Met autophosphorylation in serum starved human PC3 cells pre-incubated for 1 hr followed by human recombinant HGF stimulation for 10 mins by quantitative electrochemiluminescence immunoassay; format: cell-based, PC-3
Method in brief: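 Serum-starved PC-3 cells (plated in high-glucose DMEM/10% FBS, then 16 h in low-glucose DMEM with 0.1% BSA) were treated with a 10-point inhibitor dilution for 1 h at 37 °C. Cells were then stimulated with 200 ng/mL recombinant human HGF for 10 min and lysed. Phospho-c-Met was captured with biotinylated anti-c-Met and 4G10 by electrochemiluminescence. IC50, n ≥ 2.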

[5] = system: Liver microsome; experiment: Drug metabolism in rat liver microsomes assessed as formation of (S)-2-(6-(1-(8-fluoro-6-(3-methylisoxazol-5-yl)-[1,2,4]triazolo[4,3-a]pyridin-3-yl)ethyl)quinolin-3-yloxy)ethanol in presence of NADPH by LC-MS/MS method; format: ADME
Method in brief: (§2)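 Compound incubated with NADPH in mouse, rat, dog, monkey or human liver microsomes. Metabolites were identified by accurate mass spectrometry and MS/MS, and selected ion chromatograms were used to build metabolite profiles.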

[6] = system: Rattus norvegicus; experiment: AUC (0 to infinity) in Sprague-Dawley rat at 0.25 mg/kg, iv; format: ADME, organism-based, Plasma; set-up: dose 0.25 mg/kg, route intravenous, time infinity; conditions: in vivo
[7] = system: Rattus norvegicus; experiment: Clearance in Sprague-Dawley rat at 0.25 mg/kg, iv; format: ADME, organism-based; set-up: dose 0.25 mg/kg, route intravenous; conditions: in vivo
[8] = Drug metabolism in monkey liver microsomes assessed as formation of (S)-2-(6-(1-(8-fluoro-6-(3-methylisoxazol-5-yl)-[1,2,4]triazolo[4,3-a]pyridin-3-yl)ethyl)quinolin-3-yloxy)acetic acid in presence of NADPH by LC-MS/MS method; format: ADME, Macaca mulatta; conditions: rhesus monkey; method in brief: as §2
[9] = system: Mus musculus; experiment: Inhibition of human recombinant HGF-stimulated c-Met autophosphorylation in Balb/c mouse assessed as relative phospho c-Met level at 10 mg/kg, po administered as single dose and measured 1 hr before mouse sacrifice by electrochemiluminescence immunoassay; format: functional; set-up: scale not given: the % may be the effect or the level left; method in brief: as §1
[10] = Half life in Sprague-Dawley rat at 0.25 mg/kg, iv; format: ADME, organism-based; set-up: dose 0.25 mg/kg, route intravenous; conditions: in vivo
[11] = system: Mus musculus; experiment: Inhibition of human recombinant HGF-stimulated c-Met autophosphorylation in Balb/c mouse assessed as relative phospho c-Met level at 10 mg/kg, po administered as single dose and measured 9 hrs before mouse sacrifice by electrochemiluminescence immunoassay; format: functional; set-up: scale not given: the % may be the effect or the level left; method in brief: as §1
[12] = Drug metabolism in mouse liver microsomes assessed as formation of (S)-2-(6-(1-(8-fluoro-6-(3-methylisoxazol-5-yl)-[1,2,4]triazolo[4,3-a]pyridin-3-yl)ethyl)quinolin-3-yloxy)acetic acid in presence of NADPH by LC-MS/MS method; format: ADME; method in brief: as §2
[13] = system: Mus musculus; experiment: Inhibition of human recombinant HGF-stimulated c-Met autophosphorylation in Balb/c mouse assessed as relative phospho c-Met level at 10 mg/kg, po administered as single dose and measured 12 hrs before mouse sacrifice by electrochemiluminescence immunoassay; format: functional; set-up: scale not given: the % may be the effect or the level left; method in brief: as §1
[14] = system: Liver microsome; experiment: Drug metabolism in rat liver microsomes assessed as formation of (S)-2-(6-(1-(8-fluoro-6-(3-methylisoxazol-5-yl)-[1,2,4]triazolo[4,3-a]pyridin-3-yl)ethyl)quinolin-3-yloxy)acetic acid in presence of NADPH by LC-MS/MS method; format: ADME; method in brief: as §2
[15] = system: Liver microsome; experiment: Drug metabolism in human liver microsomes assessed as formation of (S)-2-(6-(1-(8-fluoro-6-(3-methylisoxazol-5-yl)-[1,2,4]triazolo[4,3-a]pyridin-3-yl)ethyl)quinolin-3-yloxy)ethanol in presence of NADPH by LC-MS/MS method; format: ADME; method in brief: as §2
[16] = system: Liver microsome; experiment: Drug metabolism in dog liver microsomes assessed as formation of (S)-2-(6-(1-(8-fluoro-6-(3-methylisoxazol-5-yl)-[1,2,4]triazolo[4,3-a]pyridin-3-yl)ethyl)quinolin-3-yloxy)ethanol in presence of NADPH by LC-MS/MS method; format: ADME, Canis lupus familiaris; method in brief: as §2
[17] = system: Mus musculus; experiment: Inhibition of human recombinant HGF-stimulated c-Met autophosphorylation in Balb/c mouse assessed as relative phospho c-Met level at 10 mg/kg, po administered as single dose and measured 6 hrs before mouse sacrifice by electrochemiluminescence immunoassay; format: functional; set-up: scale not given: the % may be the effect or the level left; method in brief: as §1
[18] = Drug metabolism in mouse liver microsomes assessed as formation of (S)-2-(6-(1-(8-fluoro-6-(3-methylisoxazol-5-yl)-[1,2,4]triazolo[4,3-a]pyridin-3-yl)ethyl)quinolin-3-yloxy)ethanol in presence of NADPH by LC-MS/MS method; format: ADME; method in brief: as §2
[19] = system: Liver microsome; experiment: Unbound clearance rat liver microsomes at 1 uM in presence of NADPH by LC-MS/MS method; format: ADME
Method in brief: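 Aliquots were taken at 0, 10, 20, 30 and 40 min, quenched with an equal volume of acetonitrile, centrifuged and analysed by LC/MS/MS.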

[20] = Oral bioavailability in Sprague-Dawley rat at 2 mg/kg; format: ADME, organism-based; conditions: in vivo
Method in brief: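 Male Sprague-Dawley rats given 2.0 mg/kg orally in 2% (w/v) hydroxypropylmethylcellulose, 1% (w/v) Tween 80 in water, pH 2.2 (adjusted with HCl or MSA). Some inhibitors instead used 10% (v/v) dimethylacetamide in the same vehicle.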

[21] = system: Liver microsome; experiment: Drug metabolism in dog liver microsomes assessed as formation of (S)-2-(6-(1-(8-fluoro-6-(3-methylisoxazol-5-yl)-[1,2,4]triazolo[4,3-a]pyridin-3-yl)ethyl)quinolin-3-yloxy)acetic acid in presence of NADPH by LC-MS/MS method; format: ADME, Canis lupus familiaris; method in brief: as §2
[22] = Drug metabolism in monkey liver microsomes assessed as formation of (S)-2-(6-(1-(8-fluoro-6-(3-methylisoxazol-5-yl)-[1,2,4]triazolo[4,3-a]pyridin-3-yl)ethyl)quinolin-3-yloxy)ethanol in presence of NADPH by LC-MS/MS method; format: ADME, Macaca mulatta; conditions: rhesus monkey; method in brief: as §2
[23] = system: Liver microsome; experiment: Drug metabolism in human liver microsomes assessed as formation of (S)-2-(6-(1-(8-fluoro-6-(3-methylisoxazol-5-yl)-[1,2,4]triazolo[4,3-a]pyridin-3-yl)ethyl)quinolin-3-yloxy)acetic acid in presence of NADPH by LC-MS/MS method; format: ADME; method in brief: as §2
[24] = system: Mus musculus; experiment: Inhibition of human recombinant HGF-stimulated c-Met autophosphorylation in Balb/c mouse assessed as relative phospho c-Met level at 10 mg/kg, po administered as single dose and measured 3 hrs before mouse sacrifice by electrochemiluminescence immunoassay; format: functional; set-up: scale not given: the % may be the effect or the level left; method in brief: as §1
[25] = system: Liver microsome; experiment: Drug level in human liver microsomes treated with 5-(8-Fluoro-3-(1-(3-methoxyquinolin-6-yl)ethyl)[1,2,4]-triazolo[4,3-a]pyridin-6-yl)-3-methylisoxazole assessed as compound formation in presence of NADPH by LC-MS/MS method; format: ADME; method in brief: as §2
[26] = Drug level in monkey liver microsomes treated with 5-(8-Fluoro-3-(1-(3-methoxyquinolin-6-yl)ethyl)[1,2,4]-triazolo[4,3-a]pyridin-6-yl)-3-methylisoxazole assessed as compound formation in presence of NADPH by LC-MS/MS method; format: ADME, Macaca mulatta; conditions: rhesus monkey; method in brief: as §2

T1 sequence (P08581 whole entry, the tested form may be a part): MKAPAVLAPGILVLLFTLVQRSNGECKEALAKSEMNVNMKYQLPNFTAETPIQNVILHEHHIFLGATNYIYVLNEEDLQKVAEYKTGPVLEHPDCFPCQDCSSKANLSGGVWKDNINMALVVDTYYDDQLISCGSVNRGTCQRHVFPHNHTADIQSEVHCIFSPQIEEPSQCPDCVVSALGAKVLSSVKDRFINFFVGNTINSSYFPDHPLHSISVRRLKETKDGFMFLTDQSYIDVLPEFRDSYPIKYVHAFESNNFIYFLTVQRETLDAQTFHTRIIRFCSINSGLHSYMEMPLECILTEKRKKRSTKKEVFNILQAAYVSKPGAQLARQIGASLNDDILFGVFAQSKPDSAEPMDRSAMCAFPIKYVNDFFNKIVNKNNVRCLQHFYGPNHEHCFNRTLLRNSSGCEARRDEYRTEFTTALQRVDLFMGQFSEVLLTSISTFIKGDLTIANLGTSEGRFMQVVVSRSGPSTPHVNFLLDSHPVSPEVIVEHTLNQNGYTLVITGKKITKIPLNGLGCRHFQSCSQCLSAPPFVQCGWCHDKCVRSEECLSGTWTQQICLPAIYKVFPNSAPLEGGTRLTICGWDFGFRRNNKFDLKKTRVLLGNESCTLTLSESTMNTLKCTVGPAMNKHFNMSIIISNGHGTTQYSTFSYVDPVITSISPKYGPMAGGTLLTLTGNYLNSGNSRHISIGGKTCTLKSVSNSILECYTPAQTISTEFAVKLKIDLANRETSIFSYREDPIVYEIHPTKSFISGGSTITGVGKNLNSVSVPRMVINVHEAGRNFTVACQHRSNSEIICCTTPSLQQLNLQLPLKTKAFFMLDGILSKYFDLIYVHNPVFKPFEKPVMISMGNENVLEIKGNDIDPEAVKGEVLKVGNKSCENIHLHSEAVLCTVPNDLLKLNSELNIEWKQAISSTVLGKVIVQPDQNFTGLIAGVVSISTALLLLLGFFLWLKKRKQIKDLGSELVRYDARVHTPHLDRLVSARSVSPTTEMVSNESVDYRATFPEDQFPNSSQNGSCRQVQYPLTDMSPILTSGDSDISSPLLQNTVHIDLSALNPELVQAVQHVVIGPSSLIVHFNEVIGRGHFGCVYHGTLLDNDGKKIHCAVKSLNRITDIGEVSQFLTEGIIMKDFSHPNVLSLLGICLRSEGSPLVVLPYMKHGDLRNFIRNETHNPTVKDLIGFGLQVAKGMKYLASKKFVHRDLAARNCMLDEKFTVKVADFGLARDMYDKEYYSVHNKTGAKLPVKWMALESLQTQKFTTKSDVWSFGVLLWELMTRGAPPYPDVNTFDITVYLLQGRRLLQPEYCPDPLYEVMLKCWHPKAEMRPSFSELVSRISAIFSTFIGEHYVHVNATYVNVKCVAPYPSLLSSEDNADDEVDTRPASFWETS

Vd [1]: 4.9 L/kg | IC50 [3]: 1 nM | IC50 [4]: 5 nM | Drug metabolism [5]: metabolite_detected | AUC [6]: 3.1 µM·h | CL [7]: 9.5 mL/min/kg | Drug metabolism [8]: metabolite_detected | half-life [10]: 4.2 h | Drug metabolism [12]: metabolite_detected | Drug metabolism [14]: metabolite_detected | Drug metabolism [15]: metabolite_detected | Drug metabolism [16]: metabolite_detected | Drug metabolism [18]: metabolite_detected | CL free [19]: 417 mL/min/kg | bioavailability [20]: 46% | Drug metabolism [21]: metabolite_detected | Drug metabolism [22]: metabolite_detected | Drug metabolism [23]: metabolite_detected
SMILES: COCCOc1cnc2ccc([C@H](C)c3nnc4c(F)cc(-c5cc(C)no5)cn34)cc2c1
Activity [2]: 27% | Activity [9]: 96% | Activity [11]: 64% | Activity [13]: 47% | Activity [17]: 94% | Activity [24]: 99%

Drug metabolism [25]: metabolite_detected | Drug metabolism [26]: metabolite_detected
SMILES: COc1cnc2ccc([C@H](CO)c3nnc4c(F)cc(-c5cc(C)no5)cn34)cc2c1
